Assay results taken from ChEMBL document CHEMBL1144407, “Synthesis of phosphonated carbocyclic 2'-oxa-3'-aza-nucleosides: novel inhibitors of reverse transcriptase” (J Med Chem, 2005).

Columns and labels:
MOLT-3 [1] = assay: Cytotoxicity in human Molt-3 cell line after 72 hours; assay type: functional; conditions: MOLT-3, 72 h
Summary of the method: (§1)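 Cells held in optimal culture conditions were exposed to test agent at 16 to 1000 µM, or control medium, for the stated time. Viability was scored by trypan blue exclusion. CC50 is the concentration giving 50% toxicity, from three or more experiments (some values are the mean of two).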

MOLT-3 [2] = assay: Induction of apoptosis by the compound in human Molt-3 cell line after 48 hours; assay type: functional, cell-based; conditions: MOLT-3, 48 h
Summary of the method: (§2)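 Cultures were exposed under optimal conditions to 16–1000 µM compound, or control medium, for the stated time. Cells were stained with acridine orange, and over 600 cells were counted by fluorescence microscopy. AC50 is the concentration giving 50% apoptosis, from three or more experiments (some are the mean of two).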

MOLT-3 [3] = assay: Induction of apoptosis by the compound in human Molt-3 cell line after 72 hours; assay type: functional, cell-based; conditions: MOLT-3, 72 h; summary of the method: as §2
U-937 [4] = assay: Induction of apoptosis by the compound in human U937 cell line after 48 hours; assay type: functional, cell-based; conditions: U-937, 48 h; summary of the method: as §2
HL-60 [5] = assay: Cytotoxicity in human HL-60 cell line after 48 hours; assay type: functional; conditions: HL-60, 48 h; summary of the method: as §1
U-937 [6] = assay: Induction of apoptosis by the compound in human U937 cell line after 24 hours; assay type: functional, cell-based; conditions: U-937, 24 h; summary of the method: as §2
U-937 [7] = assay: Cytotoxicity in human U937 cell line after 48 hours; assay type: functional; conditions: U-937, 48 h; summary of the method: as §1
HL-60 [8] = assay: Cytotoxicity in human HL-60 cell line after 72 hours; assay type: functional; conditions: HL-60, 72 h; summary of the method: as §1
HL-60 [9] = assay: Cytotoxicity in human HL-60 cell line after 24 hours; assay type: functional; conditions: HL-60, 24 h; summary of the method: as §1
MOLT-3 [10] = assay: Cytotoxicity in human Molt-3 cell line after 24 hours; assay type: functional; conditions: MOLT-3, 24 h; summary of the method: as §1
MOLT-3 [11] = assay: Induction of apoptosis by the compound in human Molt-3 cell line after 24 hours; assay type: functional, cell-based; conditions: MOLT-3, 24 h; summary of the method: as §2
HL-60 [12] = assay: Induction of apoptosis by the compound in human HL-60 cell line after 48 hours; assay type: functional, cell-based; conditions: HL-60, 48 h; summary of the method: as §2
HL-60 [13] = assay: Induction of apoptosis by the compound in human HL-60 cell line after 72 hours; assay type: functional, cell-based; conditions: HL-60, 72 h; summary of the method: as §2
U-937 [14] = assay: Cytotoxicity in human U937 cell line after 72 hours; assay type: functional; conditions: U-937, 72 h; summary of the method: as §1
U-937 [15] = assay: Induction of apoptosis by the compound in human U937 cell line after 72 hours; assay type: functional, cell-based; conditions: U-937, 72 h; summary of the method: as §2
U-937 [16] = assay: Cytotoxicity in human U937 cell line after 24 hours; assay type: functional; conditions: U-937, 24 h; summary of the method: as §1
HL-60 [17] = assay: Induction of apoptosis by the compound in human HL-60 cell line after 24 hours; assay type: functional, cell-based; conditions: HL-60, 24 h; summary of the method: as §2
MOLT-3 [18] = assay: Cytotoxicity in human Molt-3 cell line after 48 hours; assay type: functional; conditions: MOLT-3, 48 h; summary of the method: as §1

CCOP(=O)(CC1CC(n2ccc(N)nc2=O)ON1C)OCC (configuration not stated)
CC50 (MOLT-3 [1]): > 1 mM | AC50 (MOLT-3 [2]): > 1 mM | AC50 (MOLT-3 [3]): > 1 mM | AC50 (U-937 [4]): > 1 mM | CC50 (HL-60 [5]): > 1 mM | AC50 (U-937 [6]): > 1 mM | CC50 (U-937 [7]): > 1 mM | CC50 (HL-60 [8]): > 1 mM | CC50 (HL-60 [9]): > 1 mM | CC50 (MOLT-3 [10]): > 1 mM | AC50 (MOLT-3 [11]): > 1 mM | AC50 (HL-60 [12]): > 1 mM | AC50 (HL-60 [13]): > 1 mM | CC50 (U-937 [14]): > 1 mM | AC50 (U-937 [15]): > 1 mM | CC50 (U-937 [16]): > 1 mM | AC50 (HL-60 [17]): > 1 mM | CC50 (MOLT-3 [18]): > 1 mM

CCOP(=O)(CC1CC(n2cc(C)c(=O)[nH]c2=O)ON1C)OCC (configuration not stated)
CC50 (MOLT-3 [1]): > 1 mM | AC50 (MOLT-3 [2]): > 1 mM | AC50 (MOLT-3 [3]): > 1 mM | AC50 (U-937 [4]): > 1 mM | CC50 (HL-60 [5]): > 1 mM | AC50 (U-937 [6]): > 1 mM | CC50 (U-937 [7]): > 1 mM | CC50 (HL-60 [8]): > 1 mM | CC50 (HL-60 [9]): > 1 mM | CC50 (MOLT-3 [10]): > 1 mM | AC50 (MOLT-3 [11]): > 1 mM | AC50 (HL-60 [12]): > 1 mM | AC50 (HL-60 [13]): > 1 mM | CC50 (U-937 [14]): > 1 mM | AC50 (U-937 [15]): > 1 mM | CC50 (U-937 [16]): > 1 mM | AC50 (HL-60 [17]): > 1 mM | CC50 (MOLT-3 [18]): > 1 mM

CCOP(=O)(CC1CC(n2cc(F)c(=O)[nH]c2=O)ON1C)OCC (configuration not stated)
CC50 (MOLT-3 [1]): 0.141 mM | AC50 (MOLT-3 [2]): 0.277 mM | AC50 (MOLT-3 [3]): 0.17 mM | CC50 (HL-60 [5]): 0.457 mM | CC50 (HL-60 [8]): 0.408 mM | CC50 (HL-60 [9]): > 1 mM | CC50 (MOLT-3 [10]): 0.247 mM | AC50 (MOLT-3 [11]): 0.457 mM | AC50 (HL-60 [12]): 0.151 mM | AC50 (HL-60 [17]): 0.25 mM | CC50 (MOLT-3 [18]): 0.197 mM
